# Assay results: ChEMBL document CHEMBL5543170, “Identification of Potent and Selective Inhibitors of Acanthamoeba: Structural Insights into Sterol 14α-Demethylase as a Key Drug Target” (J Med Chem, 2024)
# Active and inactive are the calls of the source. No cut-off for these calls is given here.
# Legend:
# Acanthamoeba castellanii [1] = experiment: Anti-amoebic activity against Acanthamoeba castellanii ATCC 50491 assessed as inhibition of amoebic growth incubated for 48 hrs by resazurin dye based microtiter plate analysis; assay type: functional
# How it was run: (§1)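 Trophozoites kept axenically in PYG medium at 28 °C, grown to confluence for 48 h, then diluted to 5 × 10^4 trophozoites/mL (1 × 10^4 cells per well). Azoles added from DMSO stocks via PYG to final 0.03125–64 μg/mL (twofold series); 1% DMSO controls. Incubated 48 h at 28 °C, then 0.02% resazurin added for a further 48 h. Purple-to-pink change scored as respiring cells; MIC in triplicate.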
# Acanthamoeba polyphaga = experiment: Anti-amoebic activity against Acanthamoeba polyphaga ATCC 30461 assessed as inhibition of amoebic growth incubated for 48 hrs by resazurin dye based microtiter plate analysis; assay type: functional; how it was run: as §1
# [2] = (§2) Catalytic inhibition of Acanthamoeba castellanii CYP51 expressed in Escherichia coli HMS-174 (DE3) cells assessed as inhibition of substrate induced 14alpha-demthylation using obtusifoliol as substrate incubated for 1 hr in presence of NADPH-CYP450 reductase by RP-HPLC analysis
# Acanthamoeba castellanii [3] = experiment: as §2, with “as substrate at […] incubated for” for “as substrate incubated for”, “RP-HPLC analysis relative to control” for “RP-HPLC analysis”; details: dose 1.5 µM
# Acanthamoeba castellanii [4] = experiment: Substrate activity at Acanthamoeba castellanii CYP51 expressed in Escherichia coli HMS-174 (DE3) cells assessed as Kcat measured after 20 mins by Michaelis-Menten analysis
# How it was run: (§3)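 Full-length His6-tagged CYP51, purified by Ni-NTA, Q- and CM-Sepharose, reconstituted with rat CPR (0.5 μM P450, 2 μM CPR), 37 °C. […] Rates as nmol product/min/nmol P450 vs total substrate, fitted to Michaelis–Menten hyperbola; triplicate, mean ± SD.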
# Acanthamoeba castellanii [5] = experiment: Substrate activity at Acanthamoeba castellanii CYP51 expressed in Escherichia coli HMS-174 (DE3) cells assessed as Km measured after 20 mins by Michaelis-Menten analysis; how it was run: as §3
# Acanthamoeba castellanii [6] = experiment: Substrate activity at Acanthamoeba castellanii CYP51 expressed in Escherichia coli HMS-174 (DE3) cells assessed as Kcat/Km measured after 20 mins by Michaelis-Menten analysis; how it was run: as §3
# [7] = Binding affinity to Acanthamoeba castellanii CYP51 expressed in Escherichia coli HMS-174 (DE3) cells assessed as dissociation constant by UV-Visible spectrophotometry
# Acanthamoeba castellanii [8] = experiment: Substrate activity at Acanthamoeba castellanii CYP51 expressed in Escherichia coli HMS-174 (DE3) cells assessed as Kcat measured after 60 sec by Michaelis-Menten analysis; how it was run: as §3
# Acanthamoeba castellanii [9] = experiment: Substrate activity at Acanthamoeba castellanii CYP51 expressed in Escherichia coli HMS-174 (DE3) cells assessed as Km measured after 60 sec by Michaelis-Menten analysis; how it was run: as §3
# Acanthamoeba castellanii [10] = experiment: Substrate activity at Acanthamoeba castellanii CYP51 expressed in Escherichia coli HMS-174 (DE3) cells assessed as Kcat/Km measured after 60 sec by Michaelis-Menten analysis; how it was run: as §3
smiles,measurement,setting,value
O=C(N[C@@H](Cn1ccnc1)c1ccc(Cl)cc1Cl)c1ccc(-c2nnc(-c3ccccc3)o2)cc1,MIC,Acanthamoeba castellanii [1],4 µM
same,MIC,Acanthamoeba polyphaga,> 64 µg/mL
FC(F)(F)c1ccc(N(c2cccnc2)C2CCN(c3ccc(C(F)(F)F)cn3)CC2)cc1,IC50,[2],1300 nM
O=C([C@@H](c1ccc(Cl)cc1)c1cccnc1)N1CCN(c2ccc(C(F)(F)F)cc2)CC1,IC50,[2],5500 nM
O=C(N[C@@H](Cn1ccnc1)c1ccc(-c2ccc(F)cc2)cc1F)c1ccc(-c2nnc(-c3ccccc3)o2)cc1,MIC,Acanthamoeba castellanii [1],> 64 µg/mL
same,MIC,Acanthamoeba polyphaga,> 64 µg/mL
CC(=O)N1CCN(c2ccc(OCC3COC(Cn4ccnc4)(c4ccc(Cl)cc4Cl)O3)cc2)CC1 (stereo not given),inhibition,Acanthamoeba castellanii [3],inactive
CC(C)(C#N)c1cc(Cn2cncn2)cc(C(C)(C)C#N)c1,inhibition,Acanthamoeba castellanii [3],inactive
CC[C@@H]([C@H](C)O)n1ncn(-c2ccc(N3CCN(c4ccc(OC[C@@H]5CO[C@@](Cn6cncn6)(c6ccc(F)cc6F)C5)cc4)CC3)cc2)c1=O,inhibition,Acanthamoeba castellanii [3],inactive
C[C@@H](c1nc(-c2ccc(C#N)cc2)cs1)[C@](O)(Cn1cncn1)c1ccc(F)cc1F,inhibition,Acanthamoeba castellanii [3],inactive
Clc1ccc(COC(Cn2ccnc2)c2ccc(Cl)cc2Cl)c(Cl)c1 (stereo not given),inhibition,Acanthamoeba castellanii [3],25%
Clc1ccccc1C(c1ccccc1)(c1ccccc1)n1ccnc1,inhibition,Acanthamoeba castellanii [3],82%
N#Cc1ccc(C(c2ccc(C#N)cc2)n2cncn2)cc1,inhibition,Acanthamoeba castellanii [3],inactive
CC(C)=CCC[C@@H](C)[C@H]1CC[C@@]2(C)C3=C(CC[C@]12C)[C@@]1(C)CC[C@H](O)C(C)(C)[C@@H]1CC3 [LANOSTEROL],kcat,Acanthamoeba castellanii [4],0.102 s⁻¹
same,Km,Acanthamoeba castellanii [5],52 µM
same,kcat/Km,Acanthamoeba castellanii [6],2000 M⁻¹ s⁻¹
same,Kd,[7],1220 nM
C=C(CC[C@@H](C)[C@H]1CC[C@@]2(C)C3=C(CC[C@]12C)[C@@]1(C)CC[C@H](O)[C@@H](C)[C@@H]1CC3)C(C)C [OBTUSIFOLIOL],kcat,Acanthamoeba castellanii [8],0.513 s⁻¹
same,Km,Acanthamoeba castellanii [9],2.7 µM
same,kcat/Km,Acanthamoeba castellanii [10],190000 M⁻¹ s⁻¹
same,Kd,[7],30 nM
O[C@@](Cn1cnnn1)(c1ccc(F)cc1F)C(F)(F)c1ccc(-c2ccc(OCC(F)(F)F)cc2)cn1 [OTESECONAZOLE],MIC,Acanthamoeba castellanii [1],0.057 µM
same,MIC,Acanthamoeba polyphaga,0.114 µM
C[C@@H](c1ncncc1F)[C@](O)(Cn1cncn1)c1ccc(F)cc1F [VORICONAZOLE],MIC,Acanthamoeba castellanii [1],0.09 µM
same,MIC,Acanthamoeba polyphaga,0.75 µM
same,inhibition,Acanthamoeba castellanii [3],85%
same,IC50,[2],450 nM
N#Cc1ccc(COc2ccc(C#Cc3ccc(C(F)(F)[C@](O)(Cn4cnnn4)c4ccc(F)cc4F)nc3)cc2)cc1 [VT-1598],MIC,Acanthamoeba castellanii [1],0.077 µM
same,MIC,Acanthamoeba polyphaga,0.425 µM
same,IC50,[2],250 nM
